Reference: ChEMBL document CHEMBL1128440 (J Med Chem, 1995)

How the values were obtained:
Rattus norvegicus [1] = organism: Rattus norvegicus; assay: Tissue biodistribution into estrogen-primed immature female rat lung at 1 hr blocked time interval; type: ADME, organism-based; conditions: in vivo
Summary of the method: (§1)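 Immature female Sprague-Dawley rats (25 days old, ≈50 g, five per time point) primed with estradiol, 5 μg sc daily for 2 days in 50% ethanol/sunflower seed oil, used 24 h after the last injection. The 18F-labeled ligand was given iv by tail vein in 10% ethanol/saline. Decapitated at 1 or 3 h; blood and organs weighed and gamma-counted. Reported as %ID/g ± SD, n = 5.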

Rattus norvegicus [2] = organism: Rattus norvegicus; assay: Tissue biodistribution into estrogen-primed immature female rat kidney at 1 hr time interval; type: ADME, organism-based; conditions: in vivo; summary of the method: as §1
[3] = target: T1, Progesterone receptor (Homo sapiens) (UniProt P06401); assay: Relative binding affinity against progesterone receptor at 0 degree Celsius determined in a competitive radiometric binding assay (R5020=100%).
T1 sequence (whole entry): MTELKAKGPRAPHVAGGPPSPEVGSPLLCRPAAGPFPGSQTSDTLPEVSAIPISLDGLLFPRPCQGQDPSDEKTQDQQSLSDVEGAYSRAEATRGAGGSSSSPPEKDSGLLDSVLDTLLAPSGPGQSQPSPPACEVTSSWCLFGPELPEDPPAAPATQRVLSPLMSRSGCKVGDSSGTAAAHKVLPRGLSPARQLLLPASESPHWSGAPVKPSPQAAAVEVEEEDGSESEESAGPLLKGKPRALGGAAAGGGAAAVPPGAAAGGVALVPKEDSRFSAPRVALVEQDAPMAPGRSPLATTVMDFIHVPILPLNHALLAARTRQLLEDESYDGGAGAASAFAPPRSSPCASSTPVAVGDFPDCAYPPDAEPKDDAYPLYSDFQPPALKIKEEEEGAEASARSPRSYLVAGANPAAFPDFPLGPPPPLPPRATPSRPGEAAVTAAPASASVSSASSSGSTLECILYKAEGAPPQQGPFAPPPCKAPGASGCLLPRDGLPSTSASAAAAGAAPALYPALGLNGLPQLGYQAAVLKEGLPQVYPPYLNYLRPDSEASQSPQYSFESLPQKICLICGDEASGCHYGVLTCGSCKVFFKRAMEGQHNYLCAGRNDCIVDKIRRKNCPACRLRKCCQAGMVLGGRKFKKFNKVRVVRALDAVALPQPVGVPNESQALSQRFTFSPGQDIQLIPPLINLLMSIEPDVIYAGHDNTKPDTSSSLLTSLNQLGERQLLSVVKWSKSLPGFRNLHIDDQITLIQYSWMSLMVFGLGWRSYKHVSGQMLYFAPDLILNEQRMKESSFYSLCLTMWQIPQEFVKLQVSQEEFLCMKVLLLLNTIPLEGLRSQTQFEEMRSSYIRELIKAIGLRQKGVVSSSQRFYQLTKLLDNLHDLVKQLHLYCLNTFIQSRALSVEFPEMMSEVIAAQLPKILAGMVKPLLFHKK
Summary of the method: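 Competitive radiometric binding at 0 °C against tritium-labeled R5020 as the standard (RBA = 100). Values are the average of two experiments.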

Rattus norvegicus [4] = organism: Rattus norvegicus; assay: Tissue biodistribution into estrogen-primed immature female rat uterus/blood at 1 hr blocked time interval; type: ADME, organism-based; conditions: in vivo; summary of the method: as §1
Rattus norvegicus [5] = organism: Rattus norvegicus; assay: Tissue biodistribution into estrogen-primed immature female rat bone at 1 hr blocked time interval; type: ADME, organism-based, Bone element; conditions: in vivo; summary of the method: as §1
Rattus norvegicus [6] = organism: Rattus norvegicus; assay: Tissue biodistribution into estrogen-primed immature female rat uterus at 1 hr blocked time interval; type: ADME, organism-based; conditions: in vivo; summary of the method: as §1
Rattus norvegicus [7] = organism: Rattus norvegicus; assay: Tissue biodistribution into estrogen-primed immature female rat muscle at 1 hr time interval; type: ADME, organism-based; conditions: in vivo; summary of the method: as §1
Rattus norvegicus [8] = organism: Rattus norvegicus; assay: Tissue biodistribution into estrogen-primed immature female rat uterus at 1 hr time interval; type: ADME, organism-based; conditions: in vivo; summary of the method: as §1
Rattus norvegicus [9] = organism: Rattus norvegicus; assay: Tissue biodistribution into estrogen-primed immature female rat bone at 3 hr time interval; type: ADME, organism-based, Bone element; conditions: in vivo; summary of the method: as §1
Rattus norvegicus [10] = organism: Rattus norvegicus; assay: Tissue biodistribution into estrogen-primed immature female rat lung at 3 hr time interval; type: ADME, organism-based; conditions: in vivo; summary of the method: as §1
[11] = target: T1, Progesterone receptor (Homo sapiens); assay: Binding selectivity index as the ratio of RBA value to that of NSB value.
Summary of the method: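 BSI calculated as the ratio of RBA to NSB.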

Rattus norvegicus [12] = organism: Rattus norvegicus; assay: Tissue biodistribution into estrogen-primed immature female rat liver at 1 hr time interval; type: ADME, organism-based; conditions: in vivo; summary of the method: as §1
Rattus norvegicus [13] = organism: Rattus norvegicus; assay: Tissue biodistribution into estrogen-primed immature female rat liver at 1 hr low time interval; type: ADME, organism-based; conditions: in vivo; summary of the method: as §1
Rattus norvegicus [14] = organism: Rattus norvegicus; assay: Tissue biodistribution into estrogen-primed immature female rat ovaries at 1 hr low time interval; type: ADME, organism-based, Female gonad; conditions: in vivo; summary of the method: as §1
Rattus norvegicus [15] = organism: Rattus norvegicus; assay: Tissue biodistribution into estrogen-primed immature female rat uterus/muscle at 1 hr time interval; type: ADME, organism-based; conditions: in vivo
Rattus norvegicus [16] = organism: Rattus norvegicus; assay: Tissue biodistribution into estrogen-primed immature female rat uterus/blood at 1 hr time interval; type: ADME, organism-based; conditions: in vivo; summary of the method: as §1
Rattus norvegicus [17] = organism: Rattus norvegicus; assay: Tissue biodistribution into estrogen-primed immature female rat uterus/muscle at 3 hr time interval; type: ADME, organism-based; conditions: in vivo
Rattus norvegicus [18] = organism: Rattus norvegicus; assay: Tissue biodistribution into estrogen-primed immature female rat liver at 1 hr blocked time interval; type: ADME, organism-based; conditions: in vivo; summary of the method: as §1
Rattus norvegicus [19] = organism: Rattus norvegicus; assay: Tissue biodistribution into estrogen-primed immature female rat uterus/blood at 3 hr time interval; type: ADME, organism-based; conditions: in vivo; summary of the method: as §1
Rattus norvegicus [20] = organism: Rattus norvegicus; assay: Tissue biodistribution into estrogen-primed immature female rat fat at 1 hr blocked time interval; type: ADME, organism-based, Adipose tissue; conditions: in vivo; summary of the method: as §1
Rattus norvegicus [21] = organism: Rattus norvegicus; assay: Tissue biodistribution into estrogen-primed immature female rat uterus/blood at 1 hr low time interval; type: ADME, organism-based; conditions: in vivo; summary of the method: as §1
Rattus norvegicus [22] = organism: Rattus norvegicus; assay: Tissue biodistribution into estrogen-primed immature female rat lung at 1 hr low time interval; type: ADME, organism-based; conditions: in vivo; summary of the method: as §1
Rattus norvegicus [23] = organism: Rattus norvegicus; assay: Tissue biodistribution into estrogen-primed immature female rat blood at 1 hr blocked time interval; type: ADME, organism-based; conditions: in vivo; summary of the method: as §1
[24] = Partition coefficient (logP); type: physicochemical; conditions: octanol/water; read-out: logP
Summary of the method: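 log P(o/w) (octanol/water) estimated by a reversed-phase HPLC method.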

Rattus norvegicus [25] = organism: Rattus norvegicus; assay: Tissue biodistribution into estrogen-primed immature female rat uterus/muscle at 1 hr low time interval; type: ADME, organism-based; conditions: in vivo; summary of the method: as §1
Rattus norvegicus [26] = organism: Rattus norvegicus; assay: Tissue biodistribution into estrogen-primed immature female rat blood at 1 hr low time interval; type: ADME, organism-based; conditions: in vivo; summary of the method: as §1

`CC1(c2ccco2)O[C@@H]2CC3C4CCC5=CC(=O)CC[C@@H]5C4CC[C@]3(C)[C@]2(C(=O)CF)O1` (stereo partly specified) gave an Injected dose/g (Rattus norvegicus [1]) of 1.16%, an Injected dose/g (Rattus norvegicus [2]) of 1.59% and an RBA [3] of 173. It also gave a uterus/blood ratio (Rattus norvegicus [4]) of 2.47, an Injected dose/g (Rattus norvegicus [5]) of 1.29% and an Injected dose/g (Rattus norvegicus [6]) of 1.43%. The Injected dose/g (Rattus norvegicus [7]) was 0.64%, the Injected dose/g (Rattus norvegicus [8]) was 6.51% and the Injected dose/g (Rattus norvegicus [9]) was 1.51%. It also gave an Injected dose/g (Rattus norvegicus [10]) of 0.27%, a BSI [11] of 159 and an Injected dose/g (Rattus norvegicus [12]) of 1.26%. For the same compound, the Injected dose/g (Rattus norvegicus [13]) was 0.68%, the Injected dose/g (Rattus norvegicus [14]) was 1.58% and the “Uterus to muscle uptake ratio” value (Rattus norvegicus [15]) was 12.07%. The “Uterus to blood concentration ratio” value (Rattus norvegicus [16]) was 20.09%, the ratio (Rattus norvegicus [17]) was 53.1 and the Injected dose/g (Rattus norvegicus [18]) was 1.52%. It also gave a uterus/blood ratio (Rattus norvegicus [19]) of 71.1, an Injected dose/g (Rattus norvegicus [20]) of 3.48% and an Injected dose/g (Rattus norvegicus [21]) of 10%. For the same compound, the Injected dose/g (Rattus norvegicus [22]) was 1.23%, the Injected dose/g (Rattus norvegicus [23]) was 0.6% and the logP [24] was 4.13. The Injected dose/g (Rattus norvegicus [25]) was 12.09% and the Injected dose/g (Rattus norvegicus [26]) was 0.35%.
